Source: publication PMC10209927 (Russian Journal of General Chemistry, 2023)

Columns and labels:
aldose reductase (ALR2) = aldose reductase (ALR2) (Homo sapiens, UniProt P15121); assay: In vitro aldose reductase; format: biochemical
Method in brief: (§1)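 Enzymes isolated and purified by earlier reported methods, ALR1 at 2.19 μg/well and ALR2 at 1.85 μg/well. Test compound (20 µL of 1 mM solution) was preincubated with the enzyme in 100 mM KH2PO4, pH 6.2, at 37°C for 10 min. Then substrate (50 mM as added) and NADPH (0.5 mM as added) were introduced. OD340 was read after 30 min. % inhibition = 100 − (A test/A control × 100). IC50 ± SEM was determined for compounds with >50% inhibition.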

[1] = target: T1, aldehyde reductase (ALR1) (Homo sapiens, UniProt P14550); assay: In vitro aldehyde reductase; format: biochemical
T1 sequence (P14550 1-325): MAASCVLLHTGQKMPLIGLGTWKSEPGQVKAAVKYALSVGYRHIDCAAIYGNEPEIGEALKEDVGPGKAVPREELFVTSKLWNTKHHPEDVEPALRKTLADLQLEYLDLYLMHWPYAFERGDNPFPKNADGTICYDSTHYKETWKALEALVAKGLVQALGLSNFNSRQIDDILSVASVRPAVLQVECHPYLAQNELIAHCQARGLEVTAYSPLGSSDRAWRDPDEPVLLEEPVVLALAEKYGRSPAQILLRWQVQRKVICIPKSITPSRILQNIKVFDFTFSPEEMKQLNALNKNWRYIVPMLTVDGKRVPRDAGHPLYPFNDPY
Method in brief: as §1

IC50 (aldose reductase (ALR2))	IC50 [1]	SMILES
10 ± 1.56 µM		O=C1N=C(Nc2ccccc2)S/C1=C\c1ccccc1OCc1cn(Cc2ccc(Cl)cc2)nn1 [Compound 9c, (Z)-5-(2-{[1-(4-Chlorobenzyl)-1H-1,2,3-triazol-4-yl]methoxy}benzylidene)-2-(phenylamino)thiazol-4(5H)-one]
28 ± 1.23 µM	90 ± 0.56 µM	O=C1N=C(Nc2ccccc2)S/C1=C\c1ccccc1OCc1cn(Cc2cccc(Cl)c2)nn1 [Compound 9b, (Z)-5-(2-{[1-(3-Chlorobenzyl)-1H-1,2,3-triazol-4-yl]methoxy}benzylidene)-2-(phenylamino)thiazol-4(5H)-one]
